Series [1] concerns the target T1, Seed linoleate 13S-lipoxygenase-1 (Glycine max) (UniProt P08170).
T1 sequence (whole entry): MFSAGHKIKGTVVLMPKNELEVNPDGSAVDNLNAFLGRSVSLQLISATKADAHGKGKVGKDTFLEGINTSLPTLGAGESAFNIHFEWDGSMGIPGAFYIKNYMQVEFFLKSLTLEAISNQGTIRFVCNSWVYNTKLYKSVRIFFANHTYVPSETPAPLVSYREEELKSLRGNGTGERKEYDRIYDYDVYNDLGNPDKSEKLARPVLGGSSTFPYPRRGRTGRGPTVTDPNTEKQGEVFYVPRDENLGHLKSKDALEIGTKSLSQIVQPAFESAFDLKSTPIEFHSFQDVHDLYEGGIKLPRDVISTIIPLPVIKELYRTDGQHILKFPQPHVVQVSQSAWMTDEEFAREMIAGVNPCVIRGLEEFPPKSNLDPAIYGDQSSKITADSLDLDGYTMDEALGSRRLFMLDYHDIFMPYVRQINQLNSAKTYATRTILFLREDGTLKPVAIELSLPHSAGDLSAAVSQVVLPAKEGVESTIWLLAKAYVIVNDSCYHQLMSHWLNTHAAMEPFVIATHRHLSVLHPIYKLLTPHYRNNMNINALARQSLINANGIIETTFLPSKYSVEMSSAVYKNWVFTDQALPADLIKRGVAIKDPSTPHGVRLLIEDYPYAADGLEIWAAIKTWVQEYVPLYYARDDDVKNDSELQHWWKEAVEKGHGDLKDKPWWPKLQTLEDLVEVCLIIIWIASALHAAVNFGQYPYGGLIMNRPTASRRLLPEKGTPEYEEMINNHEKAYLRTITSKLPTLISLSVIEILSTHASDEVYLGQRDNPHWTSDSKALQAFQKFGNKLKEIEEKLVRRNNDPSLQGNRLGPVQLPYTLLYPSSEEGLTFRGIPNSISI
In words: Inhibition of LDL oxidation induced by soybean lipoxygenase (SLO) at 5 uM expressed as % control. The format is functional. In a few lines: (§1)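 Rabbit LDL (d 1.019–1.063 g/mL, sequential ultracentrifugation) at 200 μg/mL with compound at stated concentration, oxidized by soybean lipoxygenase type-IS or CuSO4 at 37 °C for 24 h in CO2 incubator. Read-out: TBARS and LDL fluorescence by gel permeation chromatography (0.1 M NaCl, 0.05 M Tris pH 7.4); expressed as % of control; duplicate or more.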

The target of series [2] is T1, Seed linoleate 13S-lipoxygenase-1 (Glycine max). Kind of series: Inhibition of LDL oxidation induced by soybean lipoxygenase (SLO) at 0.5 uM expressed as % control. The class given is functional. In a few lines:
as §1

A short description of series [3]: Inhibition of MCLA chemiluminescence generated by autoxidation of linoleic acid. In a few lines: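 Linoleic acid peroxyl radicals from autoxidation of 1 mM linoleic acid in 1-butanol with 10 μM MCLA, 10 min at 37 °C under air; quenching measured as change in MCLA chemiluminescence after compound addition; IC50 derived; duplicate or more.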
The species entered for series [4] is Oryctolagus cuniculus. Kind of series: Inhibition of LDL oxidation induced by cupric ions (CuSO4) at 10 uM expressed as % control. The class given is functional. The essentials:
as §1

The species named for series [5] is Oryctolagus cuniculus. In words: Inhibition of LDL oxidation induced by cupric ions (CuSO4) at 1 uM expressed as % control. The class given is functional. In a few lines: as §1
Series [6] relates to Oryctolagus cuniculus. Kind of series: Distribution of compound into LDL lipoprotein fraction of WHHL Rabbit's plasma after oral administration. The class given is ADME, organism-based. Particulars: in vivo. In a few lines:
(§2)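 WHHL rabbits given test compound orally (250 mg/kg) once daily for 9 days; at 24 h after final dose plasma lipoproteins isolated by Havel procedure, EtOAc-extracted, compound content per mg lipoprotein measured by reverse-phase HPLC. Mean ± range, n = 2.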

Series [7] relates to Oryctolagus cuniculus. Kind of series: Distribution of compound into HDL lipoprotein fraction of WHHL Rabbit's plasma after oral administration; ND means not detected. The format is ADME, organism-based. Particulars: in vivo. In a few lines: as §2
Series [8] deals with Oryctolagus cuniculus. Kind of series: Distribution of compound into VLDL lipoprotein fraction of WHHL Rabbit's plasma after oral administration. The format is ADME, organism-based. The settings on record: in vivo. The essentials: as §2
The test system of series [9] is Oryctolagus cuniculus. Kind of series: Distribution of compound into HDL lipoprotein fraction of WHHL Rabbit's plasma after oral administration. The class given is ADME, organism-based. Particulars: in vivo. In a few lines:
as §2

Usually IC50 stands for the concentration that gives 50% inhibition. A lower IC50 goes with greater potency in that assay. In the case of `CC(C)(C)c1cc2c(c(C(C)(C)C)c1O)CC1(CCCCC1)O2`, the LDL oxidation remaining, % of control was 0% in [1], 34.1% in series [2], 16% in the series filed under Oryctolagus cuniculus [4] and 77% in the series filed under Oryctolagus cuniculus [5]. In series [3], this molecule had a half-inhibitory concentration (IC50) of 9.3 µM.
Take `CC(C)CCC1(CCC(C)C)Cc2c(cc(C(C)(C)C)c(O)c2C(C)(C)C)O1`: the LDL oxidation remaining, % of control in series [1] worked out at 7.1%; in [2], 91.5%; in the series listed under Oryctolagus cuniculus [4], 23%; in the series filed under Oryctolagus cuniculus [5], 78%. Also, the LDL with Oryctolagus cuniculus [6] was 9.34 µg/mg. The HDL result with Oryctolagus cuniculus [7] was “Not detected”. Moreover, the IC50 in [3] amounted to 5.7 µM. In the series on Oryctolagus cuniculus [8], this molecule showed a VLDL of 25.64 µg/mg.
For the molecule `CC(C)(C)c1cc2c(c(C(C)(C)C)c1O)CC(C(C)(C)C)O2` (stereo unspecified), the LDL oxidation remaining, % of control in [1] turned out to be 1.8%; in [2], 99%; in the series listed under Oryctolagus cuniculus [4], 11%; in the series listed under Oryctolagus cuniculus [5] it was 74%. The molecule also registered an LDL in the series with Oryctolagus cuniculus [6] of 5.08 µg/mg. Besides, in the series with Oryctolagus cuniculus [7], the HDL result is listed as “Not detected”. The molecule also displayed an IC50 in series [3] of 8.4 µM. The molecule also showed a VLDL with Oryctolagus cuniculus [8] of 27.69 µg/mg.
Consider `CC(C)(C)c1cc2c(c(C(C)(C)C)c1O)CC1(CCCC1)O2`, for which the LDL oxidation remaining, % of control in series [1] stood at 0.4%; in series [2], 46.2%; in the series filed under Oryctolagus cuniculus [4] it was 12%; in the series listed under Oryctolagus cuniculus [5], 85%. The same molecule had an IC50 in series [3] of 6.6 µM.
As for `CC1(C)Cc2c(cc(C(C)(C)C)c(O)c2C(C)(C)C)O1`, the LDL oxidation remaining, % of control in series [1] came out at 1.8%; in series [2], 39.8%; in the series listed under Oryctolagus cuniculus [4] it was 10%; in the series filed under Oryctolagus cuniculus [5], 56%. In addition, the midpoint of inhibition in series [3], the IC50, lay at 6.7 µM.
As for `CCCCCCC1(CCCCCC)Cc2c(cc(C(C)(C)C)c(O)c2C(C)(C)C)O1`, the LDL oxidation remaining, % of control in series [1] amounted to 2.7%; in [2], 75.5%; in the series filed under Oryctolagus cuniculus [4], 23%; in the series filed under Oryctolagus cuniculus [5], 86%.
For `CC(C)(C)c1cc2c(c(C(C)(C)C)c1O)CCO2`, the LDL oxidation remaining, % of control in series [1] amounted to 6.9%; in [2], 36%; in the series listed under Oryctolagus cuniculus [4], 11%; in the series filed under Oryctolagus cuniculus [5], 53%. The molecule also displayed an IC50 in [3] of 7.2 µM.
The like results for `CC(C)(C)c1cc2c(c(C(C)(C)C)c1O)CC1(CCOCC1)O2` were, in that order, 4.7%, 71.8%, 22%, 87% and 8.2 µM.
Take `CCCC1(CCC)Cc2c(cc(C(C)(C)C)c(O)c2C(C)(C)C)O1`: the LDL oxidation remaining, % of control in series [1] stood at 0%; in series [2], 33.3%; in the series filed under Oryctolagus cuniculus [4], 13%; in the series filed under Oryctolagus cuniculus [5], 87%. The molecule further displayed an IC50 in series [3] of 4 µM.
With `CC(C)(C)c1cc2c(c(C(C)(C)C)c1O)CC1(CCCCCCC1)O2`, the LDL oxidation remaining, % of control in series [1] came to 9%; in series [2], 97.2%; in the series listed under Oryctolagus cuniculus [4] it was 22%; in the series listed under Oryctolagus cuniculus [5], 92%. Moreover, in [3], the IC50 came to 9.4 µM.
For the molecule `CC(C)(C)c1cc2c(c(C(C)(C)C)c1O)CC(Cc1ccccc1)(Cc1ccccc1)O2`, the LDL oxidation remaining, % of control in series [1] came out at 3.6%; in series [2], 63.5%; in the series filed under Oryctolagus cuniculus [4] it was 11%; in the series listed under Oryctolagus cuniculus [5] it was 93%. For the same molecule, the IC50 in series [3] is 10.6 µM.
As for `CCCCC1(CCCC)Cc2c(cc(C(C)(C)C)c(O)c2C(C)(C)C)O1`, the LDL oxidation remaining, % of control in series [1] came to 0.5%; in series [2] it was 51.5%; in the series listed under Oryctolagus cuniculus [4], 12%; in the series listed under Oryctolagus cuniculus [5], 82%. This molecule also had an LDL in the series on Oryctolagus cuniculus [6] of 11.04 µg/mg. The 50% inhibitory concentration (IC50) in [3] worked out at 7.9 µM. In addition, the VLDL with Oryctolagus cuniculus [8] is 57.07 µg/mg. In the series on Oryctolagus cuniculus [9], this molecule displayed an HDL of 3.22 µg/mg.
In the case of `CCCCCCCCC1(CCCCCCCC)Cc2c(cc(C(C)(C)C)c(O)c2C(C)(C)C)O1`, the LDL oxidation remaining, % of control in [1] is 11.3%; in [2], 89.8%; in the series listed under Oryctolagus cuniculus [4], 72%; in the series filed under Oryctolagus cuniculus [5], 85%. The molecule further gave an LDL with Oryctolagus cuniculus [6] of 0.36 µg/mg. The HDL result in the series with Oryctolagus cuniculus [7] is “Not detected”. This molecule also showed a half-inhibitory concentration (IC50) in series [3] of 5.6 µM. The molecule further gave a VLDL in the series with Oryctolagus cuniculus [8] of 1.16 µg/mg.
With `CCCCCCCC1(CCCCCCC)Cc2c(cc(C(C)(C)C)c(O)c2C(C)(C)C)O1`, the LDL oxidation remaining, % of control in series [1] was 18.5%; in [2], 88.4%; in the series filed under Oryctolagus cuniculus [4] it was 83%; in the series filed under Oryctolagus cuniculus [5], 89%.
For `CC(C)(Sc1cc(C(C)(C)C)c(O)c(C(C)(C)C)c1)Sc1cc(C(C)(C)C)c(O)c(C(C)(C)C)c1` [PROBUCOL], the LDL oxidation remaining, % of control in [1] is 14%; in [2] it was 73.9%; in the series listed under Oryctolagus cuniculus [4], 28%; in the series filed under Oryctolagus cuniculus [5] it was 87%. Also, in the series with Oryctolagus cuniculus [6], the LDL turned out to be 2.57 µg/mg. Besides, it took 165 µM to reach half-maximal inhibition in series [3] (IC50). In addition, the VLDL with Oryctolagus cuniculus [8] was 5.48 µg/mg. Also, in the series on Oryctolagus cuniculus [9], the HDL was found to be 0.44 µg/mg.
Turning to `CC(C)(C)c1cc2c(c(C(C)(C)C)c1O)CC1(CCCCCC1)O2`, the LDL oxidation remaining, % of control in series [1] came to 2.3%; in series [2] it was 93.4%; in the series filed under Oryctolagus cuniculus [4] it was 9%; in the series listed under Oryctolagus cuniculus [5], 91%. In series [3], the half-maximal inhibitory concentration (IC50) amounted to 7.9 µM.
For the molecule `CCC1(CC)Cc2c(cc(C(C)(C)C)c(O)c2C(C)(C)C)O1`, the LDL oxidation remaining, % of control in series [1] is 1.3%; in series [2] it was 9.4%; in the series listed under Oryctolagus cuniculus [4], 10%; in the series listed under Oryctolagus cuniculus [5], 77%. In series [3], this molecule displayed an IC50 of 4.3 µM.
In the case of `CCCCCC1(CCCCC)Cc2c(cc(C(C)(C)C)c(O)c2C(C)(C)C)O1` [BO-653], the LDL oxidation remaining, % of control in [1] is 4.6%; in [2], 60.9%; in the series listed under Oryctolagus cuniculus [4], 42%; in the series filed under Oryctolagus cuniculus [5] it was 96%. Further, the LDL in the series on Oryctolagus cuniculus [6] was determined as 28.6 µg/mg. The molecule also gave an IC50 in series [3] of 4.6 µM. For the same molecule, the VLDL in the series with Oryctolagus cuniculus [8] is 119.25 µg/mg. The molecule also yielded an HDL in the series with Oryctolagus cuniculus [9] of 2.98 µg/mg.
